Measurements reported in ChEMBL document CHEMBL3108729, “Design, synthesis and anticonvulsant evaluation of N-(benzo[d]thiazol-2-ylcarbamoyl)-2-methyl-4-oxoquinazoline-3(4H)-carbothioamide derivatives: a hybrid pharmacophore approach” (Eur J Med Chem, 2013).
Activity calls are given as the source filed them. No cut-off for these calls is given here.

Experiments:
[1] = test system: Mus musculus; test: Anticonvulsant activity in ip dosed albino mouse assessed as protection against maximal electroshock-induced seizures after 4 hrs; type: functional; conditions: read-out: MED
[2] = test system: Mus musculus; test: Neurotoxicity in ip dosed albino mouse after 0.5 hrs by rotorod test; type: toxicity, organism-based; conditions: in vivo
Outline: (§1)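 Swiss mice, four per dose, received 30, 100 or 300 mg/kg i.p. and were placed on a rotorod at 0.5 and 4 h. Neurotoxicity meant failure to keep balance for 1 min. The value reported is the minimum dose affecting half or more of the mice.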

[3] = test system: Mus musculus; test: Neurotoxicity in ip dosed albino mouse after 4 hrs by rotorod test; type: toxicity, organism-based; conditions: in vivo; outline: as §1
[4] = test system: Mus musculus; test: Anticonvulsant activity in albino mouse assessed as protection against maximal electroshock-induced seizures at 300 mg/kg, ip measured after 0.5 hrs; type: functional, organism-based; parameters: dose 300 mg/kg
[5] = test system: Mus musculus; test: Neurotoxicity in albino mouse at 300 mg/kg, ip after 4 hrs by rotorod test; type: toxicity, organism-based; parameters: dose 300 mg/kg, route intraperitoneal; conditions: in vivo; outline: as §1
[6] = test system: Mus musculus; test: Anticonvulsant activity in ip dosed albino mouse assessed as protection against maximal electroshock-induced seizures after 0.5 hrs; type: functional; conditions: read-out: MED
[7] = test system: Mus musculus; test: Anticonvulsant activity in albino mouse assessed as protection against maximal electroshock-induced seizures at 300 mg/kg, ip measured after 4 hrs; type: functional, organism-based; parameters: dose 300 mg/kg
[8] = test system: Mus musculus; test: Neurotoxicity in albino mouse at 300 mg/kg, ip after 0.5 hrs by rotorod test; type: toxicity, organism-based; parameters: dose 300 mg/kg, route intraperitoneal; conditions: in vivo
Outline: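 Swiss mice (25–30 g), four per dose, got 30, 100 or 300 mg/kg i.p. and were checked on the rotorod at 0.5 and 4 h. Motor impairment meant failure to keep equilibrium on the rod for 1 min. The value is the minimum dose at which half or more of the mice were impaired.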

[9] = test system: Rattus norvegicus; test: Anticonvulsant activity in po dosed albino rat assessed as protection against pentylenetetrazole-induced seizure after 2 hrs; type: functional
[10] = Protective index, ratio of TD50 for neurotoxicity to ED50 for protection against pentylenetetrazole-induced seizure in albino rat after 2 hrs; type: toxicity, organism-based; conditions: in vivo, read-out: Ratio TD50/ED50
Outline: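 Groups of eight rats were dosed orally at the previously estimated time of peak effect, at several doses, until at least three points fell within 10–90% protection or minimal neurotoxicity. ED50 and TD50 with 95% confidence limits came from regression of the plotted data. Protective index was calculated as TD50/ED50.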

[11] = test system: Mus musculus; test: Anticonvulsant activity in ip dosed albino mouse assessed as protection against 6 Hz electroshock-induced seizures after 1 hr; type: functional
[12] = Neurotoxicity in po dosed albino mouse after 1 hr; type: toxicity, organism-based; conditions: in vivo
[13] = Neurotoxicity in po dosed albino rat after 2 hrs; type: toxicity, organism-based; conditions: in vivo
Outline: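 Rats on oral fixed-dose testing (30 or 50 mg/kg) were scored for motor impairment in parallel with seizure testing, at five time points from one quarter hour to 4 h. The rotorod end point was failure to keep equilibrium for 1 min.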

[14] = test system: Rattus norvegicus; test: Anticonvulsant activity in po dosed albino rat assessed as protection against maximal electroshock-induced seizures after 2 hrs; type: functional
[15] = test system: Rattus norvegicus; test: Anticonvulsant activity in Wistar rat assessed as inhibition of GABA-induced seizures measuring minimum GABA level per 100 mg whole brain required for 50 % inhibition at 30 mg/kg, ip as single dose measured after 2 hrs (reference value: 46.4 +/- 5.50 ug/100 mg brain); type: functional; conditions: route intraperitoneal
[16] = test system: Rattus norvegicus; test: Anticonvulsant activity in Wistar rat assessed as inhibition of GABA-induced seizures measuring minimum GABA level per 100 mg whole brain required for 50 % inhibition at 30 mg/kg, po for 7 days (reference value: 51.5 +/- 2.60 ug/100 mg brain); type: functional
Outline: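 Adult Wistar rats in groups of six were dosed orally at 30 mg/kg for 7 days. Whole-brain GABA was then measured enzymatically in ethanol extracts as µg/100 mg tissue. Values are mean ± SEM of six rats versus control (Student's t test).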

[17] = test system: Rattus norvegicus; test: Hepatotoxicity in albino rat assessed as change in SGPT level at 25 mg/kg, po for 14 days (reference value: 46.1+/-5.25 units/ml); type: toxicity, organism-based; parameters: dose 25 mg/kg, route oral; conditions: in vivo, 336 h
[18] = in vivo; conditions: albino, rat
[19] = test system: Rattus norvegicus; test: Hepatotoxicity in albino rat assessed as change in SGOT level at 25 mg/kg, po for 14 days (reference value: 74.2+/-5.95 units/ml); type: toxicity, organism-based; parameters: dose 25 mg/kg, route oral; conditions: in vivo, 336 h
[20] = test system: Rattus norvegicus; test: Anticonvulsant activity in po dosed albino rat assessed as protection against pentylenetetrazole-induced seizure after 1 hr; type: functional
[21] = Neurotoxicity in po dosed albino rat after 1 hr; type: toxicity, organism-based; conditions: in vivo
[22] = test system: Rattus norvegicus; test: Anticonvulsant activity in po dosed albino rat assessed as protection against maximal electroshock-induced seizures after 1 hr; type: functional

Compound | MTC [2] | Activity [4] | Activity [5] | minimal effective dose [6] | Activity [7] | also measured
Cc1nc2cc(F)ccc2c(=O)n1C(=S)NC(=O)Nc1nc2ccc(OC(F)(F)F)cc2s1 | 100 mg/kg | inactive | – | – | – | minimal effective dose [1]: 300 mg/kg; MTC [3]: 300 mg/kg
Cc1nc2ccccc2c(=O)n1C(=S)NC(=O)Nc1nc2cc(Cl)ccc2s1 | 100 mg/kg | – | Non-toxic | 100 mg/kg | – | minimal effective dose [1]: 300 mg/kg
Cc1nc2cc(F)ccc2c(=O)n1C(=S)NC(=O)Nc1nc2ccc(Br)cc2s1 | 300 mg/kg | – | Non-toxic | 300 mg/kg | inactive | –
Cc1nc2ccccc2c(=O)n1C(=S)NC(=O)Nc1nc2ccc(O)cc2s1 | – | inactive | – | – | inactive | –
Cc1nc2cc(F)ccc2c(=O)n1C(=S)NC(=O)Nc1nc2c(Br)cccc2s1 | 300 mg/kg | – | Non-toxic | 300 mg/kg | inactive | –
Cc1nc2cc(Cl)ccc2c(=O)n1C(=S)NC(=O)Nc1nc2c(Cl)cccc2s1 | – | – | – | 300 mg/kg | inactive | Activity [8]: Non-toxic; MTC [3]: 300 mg/kg
COc1ccc2nc(NC(=O)NC(=S)n3c(C)nc4cc(F)ccc4c3=O)sc2c1 | – | inactive | – | – | inactive | –
Cc1nc2cc(F)ccc2c(=O)n1C(=S)NC(=O)Nc1nc2ccc(O)cc2s1 | – | inactive | – | – | inactive | –
Cc1ccc2nc(NC(=O)NC(=S)n3c(C)nc4cc(F)ccc4c3=O)sc2c1 | – | inactive | – | – | inactive | –
CCC1(C)CC(=O)NC1=O (centres undefined) [ETHOSUXIMIDE] | – | inactive | Non-toxic | – | inactive | ED50 [9]: 1180 µmol/kg; selectivity ratio at 2 h [10]: > 3; ED50 [11]: 1180 µmol/kg; Activity [8]: Non-toxic; TD50 at 1 h [12]: 2410 µmol/kg; TD50 at 2 h [13]: > 3540 µmol/kg; ED50 [14]: > 3540 µmol/kg
Cc1nc2ccccc2c(=O)n1C(=S)NC(=O)Nc1nc2c(Br)cccc2s1 | – | inactive | – | – | inactive | –
Cc1nc2cc(Cl)ccc2c(=O)n1C(=S)NC(=O)Nc1nc2cc(Cl)ccc2s1 | – | – | – | 300 mg/kg | inactive | –
Cc1nc2cc(F)ccc2c(=O)n1C(=S)NC(=O)Nc1nc2cc(Cl)ccc2s1 | 100 mg/kg | – | – | 300 mg/kg | inactive | MTC [3]: 300 mg/kg
Cc1nc2cc(Cl)ccc2c(=O)n1C(=S)NC(=O)Nc1nc2ccc(O)cc2s1 | – | inactive | – | – | inactive | –
CN1C(=O)CC(=O)N(c2ccccc2)c2cc(Cl)ccc21 [CLOBAZAM] | – | – | – | – | – | Activity [15]: 101 µg; GABA level [16]: 110 µg/100 mg brain
Cc1nc2ccccc2c(=O)n1C(=S)NC(=O)Nc1nc2ccc(F)cc2s1 | 300 mg/kg | – | Non-toxic | 30 mg/kg | – | minimal effective dose [1]: 100 mg/kg

Compound | MTC [2] | Activity [4] | Activity [5] | minimal effective dose [6] | Activity [7] | also measured
Cc1nc2ccccc2c(=O)n1C(=S)NC(=O)Nc1nc2ccc(Br)cc2s1 | 300 mg/kg | – | Non-toxic | 100 mg/kg | – | minimal effective dose [1]: 300 mg/kg
Cc1nc2cc(Cl)ccc2c(=O)n1C(=S)NC(=O)Nc1nc2ccc(F)cc2s1 | – | – | – | 300 mg/kg | – | minimal effective dose [1]: 300 mg/kg
Cc1nc2ccccc2c(=O)n1C(=S)NC(=O)Nc1nc2c(Cl)cccc2s1 | 300 mg/kg | inactive | Non-toxic | – | inactive | –
Cc1nc2cc(Cl)ccc2c(=O)n1C(=S)NC(=O)Nc1nc2ccc(OC(F)(F)F)cc2s1 | 300 mg/kg | – | Non-toxic | 100 mg/kg | – | minimal effective dose [1]: 100 mg/kg
Cc1nc2cc(Cl)ccc2c(=O)n1C(=S)NC(=O)Nc1nc2ccc(Br)cc2s1 | 300 mg/kg | – | – | 100 mg/kg | inactive | MTC [3]: 300 mg/kg
O=C1NC(=O)C(c2ccccc2)(c2ccccc2)N1 [PHENYTOIN] | 100 mg/kg | – | – | 30 mg/kg | – | ED50 [9]: > 3540 µmol/kg; Activity [17]: 52.6 U/ml; minimal effective dose [1]: 30 mg/kg; selectivity ratio at 2 h [18]: > 22; TD50 at 2 h [13]: > 1980 µmol/kg; MTC [3]: 100 mg/kg; Activity [19]: 84.1 U/ml; ED50 [14]: 92 µmol/kg
Cc1nc2cc(F)ccc2c(=O)n1C(=S)NC(=O)Nc1nc2ccc(Cl)cc2s1 | 100 mg/kg | – | Non-toxic | 300 mg/kg | inactive | –
Cc1ccc2nc(NC(=O)NC(=S)n3c(C)nc4ccccc4c3=O)sc2c1 | 300 mg/kg | – | Non-toxic | 300 mg/kg | inactive | –
COc1ccc2nc(NC(=O)NC(=S)n3c(C)nc4ccccc4c3=O)sc2c1 | – | inactive | – | – | inactive | –
Cc1nc2cc(Cl)ccc2c(=O)n1C(=S)NC(=O)Nc1nc2ccc(Cl)cc2s1 | 300 mg/kg | – | – | 100 mg/kg | – | minimal effective dose [1]: 100 mg/kg
COc1ccc2nc(NC(=O)NC(=S)n3c(C)nc4cc(Cl)ccc4c3=O)sc2c1 | – | inactive | – | – | inactive | –
Cc1nc2cc(Cl)ccc2c(=O)n1C(=S)NC(=O)Nc1nc2c(Br)cccc2s1 | – | inactive | – | – | inactive | –
Cc1nc2cc(F)ccc2c(=O)n1C(=S)NC(=O)Nc1nc2ccc(F)cc2s1 | – | inactive | – | – | inactive | –
Cc1nc2cc(F)ccc2c(=O)n1C(=S)NC(=O)Nc1nc2c(Cl)cccc2s1 | 300 mg/kg | – | Non-toxic | 300 mg/kg | inactive | –
NC(=O)N1c2ccccc2C=Cc2ccccc21 [CARBAMAZEPINE] | 100 mg/kg | – | – | 30 mg/kg | – | minimal effective dose [1]: 100 mg/kg; ED50 [20]: > 1060 µmol/kg; TD50 at 1 h [21]: 1530 µmol/kg; MTC [3]: 300 mg/kg; ED50 [22]: 15.1 µmol/kg
Cc1ccc2nc(NC(=O)NC(=S)n3c(C)nc4cc(Cl)ccc4c3=O)sc2c1 | – | inactive | – | – | inactive | –
